Laboratory results taken from PubChem BioAssay.
Unmarked numbers belong to inactive results. Results filed as inconclusive are left out. Calls of active or inactive are those of the source.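 How the source made its calls, unless noted: active means RAM network inhibition above 8.4% in each of two replicates, 3 SD over the compound average; inconclusive means above 8.4% inhibition in only one replicate; inactive means 8.4% inhibition or less in each replicate.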

Tests used:
[1] = S. cerevisiae growth inhibition in permissive medium (OD615), pilot counter-assay for S. cerevisiae lifespan shortening project, permissive growth control (AID 705;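 active means growth inhibition above 25% in both replicates, a cutoff set 3 SD above the mean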); conditions: OD615, 24 h, at 10 µM, stronger effect = higher value
Procedure, shortened: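 Material: engineered DeaD yeast; Compound: one dose 10 µM, DMSO 0.25% final; Detection: absorbance (optical density) at 615 nm; Buffer or medium: permissive raffinose/galactose medium; Timing: 24 h exposure, 30 °C.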

[2] = S. cerevisiae growth inhibition in restrictive medium, OD615, pilot screen, restrictive growth control, yeast lifespan reduction project (AID 706;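 active means growth inhibition above a set limit, 3 SD over mean compound inhibition, in both replicates, cut at about 43% in these data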;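 further: modified DeaD lifespan yeast strain shifted to restrictive glucose medium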); conditions: OD615, 48 h, at 10 µM, stronger effect = higher value
Procedure, shortened: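 Buffer or medium: restrictive glucose medium (CSMM-D); test system: modified S. cerevisiae; doses: single dose of 10 µM compound final, 0.25% DMSO; schedule: 48 h compound exposure at 30 °C; detection: absorbance (optical density) measured at 615 nm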

[3] = doxorubicin toxicity protection in MRP-1 cells – H69AR cells, CellTiter-Glo, duplicate, MRP-1 activator project, pilot screen (AID 807;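 active means viability increase at or above a cutoff of the median across tested compounds plus 3 SD, cut at about 8.5% in these data, passing the limit was not always enough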;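 further: compound pretreatment 18-22 h then 72 h combined with doxorubicin; 0% = doxorubicin alone and 100% = vehicle without doxorubicin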); conditions: H69AR viability with doxorubicin, CellTiter-Glo luminescence; at 10 µM; stronger effect = higher value
[4] = viability of HCT116 without oncogenic beta-catenin – human colon tumor cells, pilot screen (AID 823;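 active means cell viability at or below a set limit in both duplicate runs, the limit being the all-compound median minus 4 SD, cut at about 23% in these data, passing the limit was not always enough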;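 further: 0% = wells killed by 20 µM Hyamine and 100% = untreated DMSO cell wells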); conditions: HCT116 beta-catenin knockout viability, CellTiter-Glo, 60 h; at 10 µM; stronger effect = lower value
[5] = viability of PTEN-null HCT116 cells – cell-based, HCT116 clonal line, CellTiter-Glo, pilot screen (AID 824;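 active means viability at or below 27.92% in each of two runs, the all-compound median minus 4 SD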;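 further: 0% = 20 µM Hyamine control and 100% = vehicle cell control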); conditions: HCT116 PTEN-deleted viability, 60 h, at 10 µM, stronger effect = lower value
[6] = RAM pathway blockade in budding yeast – dse1pr::URA3 reporter, 5-FOA selection, pilot screen (AID 869;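 active means inhibition over a set limit, the all-compound mean plus 3 SD, in both replicate runs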;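 further: 0% = DMSO wells with no growth and 100% = 10 µM 1-NA-PP1 with full growth; RAM network block rescues cells from 5-FOA so hits raise OD615 growth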); conditions: S. cerevisiae dse1pr::URA3 5-FOA growth, OD615, 2 d; at 10 µM; stronger effect = higher value; strain carries analog-sensitive mutant Cbk1 kinase
[7] = RAM signaling pathway blockade in yeast – S. cerevisiae, Pdr1DBD-CYC8 efflux-inhibited sensitized strain, primary screen (AID 1298);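 further: 0% = DMSO untreated cells without growth and 100% = 10 µM 1-NA-PP1 full growth; higher means more yeast growth rescued from 5-FOA killing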; conditions: S. cerevisiae cbk1-as DSE1-URA3 strain, 5-FOA growth OD615, 2 d; at 50 µM; stronger effect = higher value

Structure (SMILES)	growth inhibition [1]	growth inhibition [2]	viability increase [3]	viability [4]	viability [5]	inhibition [6]	RAM network inhibition [7]
CC(=O)C1=C(C)NC(SCC(=O)c2ccccc2)=C(C#N)C1c1ccco1 (stereo not drawn)	-3.25%	21.2%	-6.35%	55%	56%	1.5%	3.37%
Cc1ccc(-c2nc3cccnc3o2)cc1NC(=O)COc1ccc(Cl)cc1C	-19.4%	-8.21%	-8.36%	17.5% (active)	4.66% (active)	1.5%	8.1%
O=C(NCc1ccco1)C1CCN(c2nnc(-n3cccc3)s2)CC1	3.71%	-3.18%	-3.76%	97.2%	95.8%	0.985%	5.26%
CC(C)NS(=O)(=O)c1ccc(NC(=O)c2cccnc2)cc1	-12.7%	-17.3%	-0.51%	112%	97.1%	1.95%	1.31%
CCN(CCCNS(=O)(=O)c1ccc2c(c1)CCN2C(C)=O)c1cccc(C)c1	-4.96%	9.51%	-2.74%	75.3%	82.5%	0.28%	4.1%
Cc1cc(C(=O)N2CCN(C(c3ccccc3)c3ccccc3)CC2)on1	-11.2%	-5.41%	0.42%	89.7%	76.7%	2.04%	3.7%
CC(=O)Nc1ccc(-n2c(C)c(C(C)=O)c(C(C)=O)c2C)cc1	-2.51%	-2.06%	-2.3%	102%	101%	0.515%	4.97%
COc1ccc(CSc2nnnn2C)cc1F	-3.21%	4.8%	-0.89%	91.4%	95%	2.62%	-0.46%
Cc1cc(Nc2ncc(Cl)cc2Cl)n(-c2ccccn2)n1	-1.14%	3.23%	-5.35%	89.3%	76.5%	1.93%	4.08%
COC(=O)c1c(-c2cccc(OC)c2)csc1N	-8.46%	1.4%	-4.63%	103%	100%	1.37%	0.9%
O=C(Cn1c(CN2CCCCC2)nc2ccccc2c1=O)NC1CCCCC1	-7.65%	-24.4%	-2.4%	95.4%	88%	-0.59%	-1.71%
O=C(C1CCCN(S(=O)(=O)c2cccc3cccnc23)C1)N1CCN(c2ccccc2F)CC1 (stereo not drawn)	-5.55%	7.3%	-0.18%	73.2%	76.5%	-0.265%	2.98%
Clc1ccccc1-c1ccc(/C=N/n2cnnc2)o1	-1.67%	11.9%	-1.41%	102%	95.1%	1.61%	4.98%
CC(=O)C1=C(C)NC(SCC(N)=O)=C(C#N)C1c1cccnc1 (stereo not drawn)	6.58%	20.8%	1.67%	104%	101%	1.12%	1.65%
O=C(Nc1ccc(N2CCCC2)c(Cl)c1)c1ccc(Br)o1	3.44%	17%	-4.13%	78.2%	79.2%	0.885%	3.68%
COc1ccccc1C1(CC(=O)O)CCOC(C)(C)C1 (stereo not drawn)	-2.27%	-9.79%	-1.61%	90.9%	92.2%	0.095%	-1.44%
OC(COc1ccc(Cl)c2ccccc12)CN1CCN(c2ccccn2)CC1 (stereo not drawn)	-5.89%	-11.6%	-3.19%	94.9%	95.2%	-0.275%	4.46%
O=C(c1ccc(CN2CCOCC2)cc1)N1CCN(Cc2ccccc2)CC1	-15%	-5.85%	0.28%	97.5%	97.9%	0.83%	12.1%
CCC(=O)Nc1cccc(NC(=O)c2cc3ccccc3o2)c1	-10.9%	-9.17%	-1.82%	93.8%	90.2%	1.2%	5.21%
O=C(COc1ccc2c3c(c(=O)oc2c1)CCC3)c1ccc2c(c1)OCO2	-8.44%	-1.49%	2.35%	63.2%	65.1%	2.27%	7.83%
CCOC(=O)N1CCN(C(=O)c2oc3ccc(S(=O)(=O)N4CCCCCC4)cc3c2C)CC1	-9.38%	-0.595%	-4.29%	59.3%	71.1%	-0.805%	1.63%
C=CCOC(=O)C1CC=CCC1C(=O)Oc1ccc(F)cc1F (stereo not drawn)	-18.3%	-15.3%	-1.32%	100%	94%	2.56%	1.82%
O=C(C1CCC(CNc2c(N3CCCCC3)c(=O)c2=O)CC1)N1CCN(c2ccccn2)CC1 (stereo not drawn)	-4.55%	-1.08%	-0.36%	102%	99.1%	-0.5%	4.92%
COc1ccc(C2=NOC(C(=O)Nc3cc(C)nn3-c3ccccc3)C2)cc1OC (stereo not drawn)	-14.9%	-31.2%	-0.06%	103%	97.1%	1.11%	1.36%
COc1ccc(C2CC(c3ccc(Cl)cc3)n3nc(N)nc3N2)cc1 (stereo not drawn)	-5.72%	10.7%	2.46%	100%	95.1%	3.23%	4.44%

Structure (SMILES)	growth inhibition [1]	growth inhibition [2]	viability increase [3]	viability [4]	viability [5]	inhibition [6]	RAM network inhibition [7]
CCNc1nc(C)cc(COC)c1C#N	-6.41%	-0.29%	-0.27%	97.7%	102%	1.4%	-0.06%
C=CCn1c(O)c(C2=c3ccccc3=NC2=O)s/c1=N/c1nccs1	-9.64%	-9.09%	-7.95%	42.1%	36%	0.115%	5.25%
Nn1c(SC/C=C/c2ccccc2)nnc1-c1ccccn1	-5.81%	-10%	-0.88%	103%	95.1%	-0.5%	-2.02%
COc1ccc(S(=O)(=O)Cc2ccc(C(=O)N3CCN(C(=O)c4ccco4)CC3)o2)cc1	0.785%	1.27%	-2.09%	92.8%	100%	2.06%	3.94%
COc1cc(S(=O)(=O)N2CCN(Cc3ccc4c(c3)OCO4)CC2)c(C)cc1C	-4.19%	-11.6%	-4.77%	57.5%	71.1%	2.5%	5.84%
Cc1nn(Cc2ccc(Cl)c(Cl)c2)c(C)c1NC(=O)c1cc(C2CC2)on1	-10.7%	1.77%	1.41%	79%	84.7%	0.125%	2.79%
Cc1cccn2cc(CCNC(=O)c3ccc(Br)o3)nc12	-8.18%	-5.67%	-1.61%	99%	94.3%	1.12%	1.91%
Cc1ccc(CNC(=O)c2cc3c(-c4ccc(Cl)cc4)nn(C)c3s2)o1	-7.97%	-5.61%	-6.4%	53.9%	48.7%	3.25%	2.13%
O=S(=O)(NCCOCCNS(=O)(=O)c1ccccc1)c1ccccc1	-6.38%	-1.27%	0.8%	91.2%	96.1%	0.05%	1.94%
CCCCn1c(CCC(=O)O)ccc1-c1cccs1	6.82%	10.6%	-3.36%	97.1%	94.8%	0.85%	-1.84%
Cc1cccc(OCc2nnc(SCC(=O)Nc3ccc(C)c(C)c3)o2)c1	-5.54%	1.43%	-2.67%	102%	94.2%	4.2%	1.73%
CCCn1cc(S(=O)(=O)CC(=O)NC2CCCCC2)c2ccccc21	-1.69%	-0.78%	-0.07%	93.2%	101%	1.39%	2.24%
Cc1ccc2cc(CCNC(=O)C(C)(C)C)c(=O)[nH]c2c1	-5.49%	-13.2%	0.4%	105%	97.5%	0.125%	3.53%
C=CCn1c(SCCCc2ccccc2)nc2c1c(=O)[nH]c(=O)n2C	5.96%	6.29%	-5.7%	67.8%	65.2%	0.525%	4.94%
CC(C)(Oc1ccc(-c2ccco2)cc1)C(=O)O	-0.405%	0.705%	-0.38%	97.8%	96.8%	0.31%	1.07%
CCOC(=O)Cn1c(CN2CCOCC2)nc2c1c(=O)n(C)c(=O)n2C	-1.92%	-5.31%	1.26%	107%	103%	1.72%	2.19%
O=C(Nc1ccc(F)cc1F)N1CCN(C/C=C/c2ccccc2)CC1	-1.48%	2.67%	0.1%	86.7%	89%	2.04%	0.95%
CCOc1ccc(N(CC(=O)NC(C)(C)C)S(=O)(=O)c2c(C)noc2C)cc1	-19.9%	-9.45%	-4.94%	81.5%	81.8%	0.36%	-1%
O=C1c2ccccc2C(Nc2ccc(Cl)cn2)N1c1ccccn1 (stereo not drawn)	-15.4%	0.32%	-4.01%	75.1%	81.1%	2.39%	8.97%
Cc1cc(NC(=O)CC(CN(C)S(=O)(=O)c2ccccc2)c2ccccc2)no1 (stereo not drawn)	-7.79%	-20.5%	-4.04%	89.7%	81.3%	1.59%	3.14%
CC(=O)Nc1cccc(N2C(=O)CC(Cc3ccccc3)C2=O)c1 (stereo not drawn)	-6.24%	-3.32%	-1.68%	91.5%	89%	0.52%	7.45%
O=C1N(O)C2(C=CCCC2)/C(=N\O)C12CCCCC2 (stereo not drawn)	-11.1%	-1.67%	-2.64%	90.1%	100%	-0.15%	1.27%
CCOC(=O)c1ccc(NC(=O)CN2C(=O)CSC2=O)cc1	-1.29%	-0.27%	1.63%	95.7%	103%	3.08%	4.03%
Cc1cccc(-n2c(CNC(=O)c3ccccc3)nnc2SCC(=O)Nc2nccs2)c1	4.21%	15.6%	-3.48%	112%	103%	1.17%	5.7%
